{
  "source": "paper PMC3778312",
  "about": "(British Journal of Cancer, 2013)",
  "key": {"[1]": {"assay": "Phase 1 safety monitoring of PX-866 with docetaxel", "type": "in vivo, human", "procedure,_shortened": "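Open-label dose escalation in cohorts of 6–9 patients at 4, 6 or 8 mg oral daily test compound plus docetaxel 75 mg m−2 IV every 21 days, with dexamethasone premedication. All patients receiving ≥1 dose had vital signs, labs and exams; AEs were graded by NCI CTCAE v4.02. DLTs included related grade ≥3 events, febrile grade 3/4 neutropenia, platelets <25 000 per μl and ANC <500 per μl for >7 days.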"}, "[2]": {"system": "PI3Kα", "conditions": "read-out: IC50 against PI3Kα; ref Wipf et al, 2004; cited from earlier work"}, "[3]": {"system": "advanced solid tumors", "conditions": "ref Hong et al, 2012, cited from earlier work"}, "[4]": {"system": "U87 glioma xenografts", "conditions": "single agent; ref Ihle et al, 2005; Koul et al, 2010; cited from earlier work"}, "[5]": {"system": "incurable solid tumours", "assay": "Phase 1 antitumour activity of PX-866 with docetaxel", "type": "in vivo, human", "procedure,_shortened": "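Test compound given orally at 4, 6 or 8 mg daily (fasting) with docetaxel 75 mg m−2 IV every 21 days. In cycle 1, docetaxel was given on day 1 and the test compound started on day 8. Response was assessed about every 6 weeks by RECIST 1.1, with PSA per PCWG allowed in mCRPC. PFS ran from consent to progression or death. Archival tumour was genotyped for PIK3CA/KRAS by shifted termination assay.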"}, "[6]": {"system": "PI-3Kβ", "conditions": "read-out: IC50 against PI-3Kβ; ref Wipf et al, 2004; cited from earlier work"}, "[7]": {"system": "OvCar-3 ovarian cancer xenografts", "conditions": "single agent; ref Ihle et al, 2005; Koul et al, 2010; cited from earlier work"}, "[8]": {"system": "A-549 NSCLC xenografts", "conditions": "single agent; ref Ihle et al, 2005; Koul et al, 2010; cited from earlier work"}, "[9]": {"system": "Patient-derived SCCHN xenografts", "conditions": "PX-866 and docetaxel compared with either agent alone; ref Bowles et al, 2011; cited from earlier work"}, "[10]": {"system": "HT29 colon cancer xenografts", "conditions": "single agent; ref Ihle et al, 2005; Koul et al, 2010; cited from earlier work"}, "[11]": {"conditions": "PX-866 with docetaxel, 43 patients"}, "[12]": {"conditions": "Total, all PX-866 doses + docetaxel, N=43"}},
  "note": "“Also recorded” adds a separate entry of the source.",
  "data": [
    {"smiles": "C=CCN(/C=C1/C(=O)O[C@H](COC)[C@@]2(C)C1=C(O)C(=O)C1=C2[C@H](OC(C)=O)C[C@]2(C)C(=O)CC[C@@H]12)CC=C", "note": "[PX-866]", "values": [
      {"measurement": "Treatment-emergent AE: Neutropenia", "setting": "[1]; PX-866 8 mg + docetaxel, N=23", "value": "6 (26) N (%)"},
      {"measurement": "Treatment-emergent AE: Oedema peripheral", "setting": "[1]; PX-866 8 mg + docetaxel, N=23", "value": "7 (30) N (%)"},
      {"measurement": "Treatment-emergent AE: Oropharyngeal pain", "setting": "[1]; PX-866 8 mg + docetaxel, N=23", "value": "5 (22) N (%)"},
      {"measurement": "Treatment-emergent AE: Pyrexia", "setting": "[1]; PX-866 8 mg + docetaxel, N=23", "value": "6 (26) N (%)"},
      {"measurement": "Treatment-emergent AE: Stomatitis", "setting": "[1]; PX-866 8 mg + docetaxel, N=23", "value": "4 (17) N (%)"},
      {"measurement": "Treatment-emergent AE: Vomiting", "setting": "[1]; PX-866 8 mg + docetaxel, N=23", "value": "14 (61) N (%)"},
      {"measurement": "Treatment-emergent AEs, frequency by severity: Grade 1", "setting": "[1]; PX-866 8 mg + docetaxel, N=23", "value": "84 (50) N (%)"},
      {"measurement": "Treatment-emergent AEs, frequency by severity: Grade 2", "setting": "[1]; PX-866 8 mg + docetaxel, N=23", "value": "62 (37) N (%)"},
      {"measurement": "Treatment-emergent AEs, frequency by severity: Grade 3", "setting": "[1]; PX-866 8 mg + docetaxel, N=23", "value": "15 (9) N (%)"},
      {"measurement": "Treatment-emergent AEs, frequency by severity: Grade 4", "setting": "[1]; PX-866 8 mg + docetaxel, N=23", "value": "8 (5) N (%)"},
      {"measurement": "Treatment-emergent AEs, frequency by severity: Grade 5", "setting": "[1]; PX-866 8 mg + docetaxel, N=23", "value": "0 (0) N (%)"},
      {"measurement": "dose-limiting toxicities", "setting": "[1]; PX-866 4, 6, 8 mg daily with docetaxel 75 mg m^−2", "value": "No dose-limiting toxicities; also recorded: No DLTs"},
      {"measurement": "tolerability", "setting": "[1]; PX-866 and docetaxel", "value": "well tolerated"},
      {"measurement": "gastrointestinal disorders, PX-866-related", "setting": "[1]; [11]", "value": 83.7, "unit": "%"},
      {"measurement": "study drug-related diarrhoea, patients", "setting": "[1]; [11]", "value": 76.7, "unit": "%"},
      {"measurement": "Grade 3/4 AE related to PX-866: diarrhoea", "setting": "[1]; PX-866 with docetaxel, N=43", "value": 3, "unit": "N"},
      {"measurement": "Grade 3/4 AE related to PX-866: nausea", "setting": "[1]; PX-866 with docetaxel, N=43", "value": 2, "unit": "N"},
      {"measurement": "SAEs considered related to study treatment", "setting": "[1]; PX-866 with docetaxel, N=43", "value": 17},
      {"measurement": "patients who experienced serious AEs", "setting": "[1]; PX-866 with docetaxel, N=43", "value": "Twenty"},
      {"measurement": "treatment-emergent AE neutropenia", "setting": "[1]; PX-866 with docetaxel, N=43", "value": 40, "unit": "%"},
      {"measurement": "treatment-emergent AE peripheral oedema", "setting": "[1]; PX-866 with docetaxel, N=43", "value": 40, "unit": "%"},
      {"measurement": "treatment-emergent AE vomiting", "setting": "[1]; PX-866 with docetaxel, N=43", "value": 51, "unit": "%"},
      {"measurement": "Treatment-emergent AE: Alopecia", "setting": "[1]; [12]", "value": "12 (28) N (%)"},
      {"measurement": "Treatment-emergent AE: Anaemia", "setting": "[1]; [12]", "value": "13 (30) N (%)"},
      {"measurement": "Treatment-emergent AE: Arthralgia", "setting": "[1]; [12]", "value": "7 (16) N (%)"},
      {"measurement": "Treatment-emergent AE: Asthenia", "setting": "[1]; [12]", "value": "11 (26) N (%)"},
      {"measurement": "Treatment-emergent AE: Bone pain", "setting": "[1]; [12]", "value": "9 (21) N (%)"},
      {"measurement": "Treatment-emergent AE: Constipation", "setting": "[1]; [12]", "value": "13 (30) N (%)"},
      {"measurement": "Treatment-emergent AE: Cough", "setting": "[1]; [12]", "value": "10 (23) N (%)"},
      {"measurement": "Treatment-emergent AE: Decreased appetite", "setting": "[1]; [12]", "value": "15 (35) N (%)"},
      {"measurement": "Treatment-emergent AE: Dehydration", "setting": "[1]; [12]", "value": "15 (35) N (%)"},
      {"measurement": "Treatment-emergent AE: Diarrhoea", "setting": "[1]; [12]", "value": "33 (77) N (%)"},
      {"measurement": "Treatment-emergent AE: Dizziness", "setting": "[1]; [12]", "value": "7 (16) N (%)"},
      {"measurement": "Treatment-emergent AE: Dysgeusia", "setting": "[1]; [12]", "value": "8 (19) N (%)"},
      {"measurement": "Treatment-emergent AE: Epistaxis", "setting": "[1]; [12]", "value": "7 (16) N (%)"},
      {"measurement": "Treatment-emergent AE: Fatigue", "setting": "[1]; [12]", "value": "26 (61) N (%)"},
      {"measurement": "Treatment-emergent AE: Hypokalemia", "setting": "[1]; [12]", "value": "9 (21) N (%)"},
      {"measurement": "Treatment-emergent AE: Nausea", "setting": "[1]; [12]", "value": "25 (58) N (%)"},
      {"measurement": "Treatment-emergent AE: Neutropenia", "setting": "[1]; [12]", "value": "17 (40) N (%)"},
      {"measurement": "Treatment-emergent AE: Oedema peripheral", "setting": "[1]; [12]", "value": "17 (40) N (%)"},
      {"measurement": "Treatment-emergent AE: Oropharyngeal pain", "setting": "[1]; [12]", "value": "7 (16) N (%)"},
      {"measurement": "Treatment-emergent AE: Pyrexia", "setting": "[1]; [12]", "value": "11 (26) N (%)"},
      {"measurement": "Treatment-emergent AE: Stomatitis", "setting": "[1]; [12]", "value": "9 (21) N (%)"},
      {"measurement": "Treatment-emergent AE: Vomiting", "setting": "[1]; [12]", "value": "22 (51) N (%)"},
      {"measurement": "Treatment-emergent AEs, frequency by severity: Grade 1", "setting": "[1]; [12]", "value": "152 (51) N (%)"},
      {"measurement": "Treatment-emergent AEs, frequency by severity: Grade 2", "setting": "[1]; [12]", "value": "102 (34) N (%)"},
      {"measurement": "Treatment-emergent AEs, frequency by severity: Grade 3", "setting": "[1]; [12]", "value": "28 (9) N (%)"},
      {"measurement": "Treatment-emergent AEs, frequency by severity: Grade 4", "setting": "[1]; [12]", "value": "18 (6) N (%)"},
      {"measurement": "Treatment-emergent AEs, frequency by severity: Grade 5", "setting": "[1]; [12]", "value": "0 (0) N (%)"},
      {"measurement": "RP2D of PX-866 in combination", "setting": "[1]; daily, with docetaxel 75 mg m^−2 IV every 21 days", "value": 8, "unit": "mg"},
      {"measurement": "deaths on study", "setting": "[1]; two after progressive disease, one pneumonia unrelated to either study drug", "value": "three"},
      {"measurement": "IC50", "setting": "[2]", "value": "39 ± 21", "unit": "nM"},
      {"measurement": "single-agent MTD", "setting": "[3]; previously determined, daily", "value": 8, "unit": "mg"},
      {"measurement": "time PX-866 may be given safely", "setting": "[3]", "value": "over 1 year"},
      {"measurement": "best response per RECIST 1.1: stable disease, share of evaluable patients", "setting": "[3]; single-agent PX-866, week 6", "value": "over 50%"},
      {"measurement": "recommended phase 2 dose (RP2D), single agent", "setting": "[3]; single-agent PX-866", "value": 8, "unit": "mg daily"},
      {"measurement": "tumour growth", "setting": "[4]", "value": "delays tumour growth"},
      {"measurement": "evaluable patients remaining on study in excess of 180 days", "setting": "[5]; 11 out of 35", "value": 31, "unit": "%"},
      {"measurement": "best response: partial response (PR)", "setting": "[5]; 35 evaluable patients (2 patients)", "value": 6, "unit": "%"},
      {"measurement": "best response: disease progression (PD)", "setting": "[5]; 35 evaluable patients (11 patients)", "value": 31, "unit": "%"},
      {"measurement": "median PFS, PIK3CA-MUT/KRAS-WT", "setting": "[5]; N=6, range: 49–334, P=0.23 vs WT/WT", "value": 175, "unit": "days"},
      {"measurement": "median PFS, mutational status unknown", "setting": "[5]; N=12, range: 1–569", "value": 77.5, "unit": "days"},
      {"measurement": "median PFS, PIK3CA-WT/KRAS-WT", "setting": "[5]; N=20, range: 1–342", "value": 49, "unit": "days"},
      {"measurement": "PR+SD rate", "setting": "[5]; evaluable patients", "value": 69, "unit": "%"},
      {"measurement": "overall median progression-free survival (PFS)", "setting": "[5]; range: 1–569", "value": 73.5, "unit": "days"},
      {"measurement": "patients with tumour shrinkage of ⩾15%", "setting": "[5]; ten patients", "value": 29, "unit": "%"},
      {"measurement": "IC50", "setting": "[6]", "value": "88 ± 27", "unit": "nM"},
      {"measurement": "tumour growth", "setting": "[7]", "value": "delays tumour growth"},
      {"measurement": "tumour growth", "setting": "[8]", "value": "delays tumour growth"},
      {"measurement": "tumour suppression", "setting": "[9]", "value": "enhanced tumour suppression"},
      {"measurement": "tumour growth", "setting": "[10]", "value": "delays tumour growth"}
    ]}
  ]
}
